Series [1] concerns wild-type (WT) zebrafish embryos. Put plainly: Toxicity profiling of embryo zebrafish. The format is in vivo, zebrafish (Danio rerio). The method in brief: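 Wild-type embryos were exposed from 5 hpf to the test compound at 0, 4.29, 8.58, 12.86, 17.15 and 21.44 μM, serially diluted from a 1 mM DMSO stock. Triplicates had 10 embryos each (n = 30). Mortality was scored daily, with LC50 at 72 hpf. Spontaneous coils were counted for 1 min at 24 hpf after 5 min habituation. Percent hatched was scored at 72 hpf. Data are mean ± SEM, analysed by one-way ANOVA with Tukey.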

Series [2] relates to PTZ-induced larvae of zebrafish. The experiment in a line: Behavioural assessment in PTZ-induced epilepsy zebrafish larvae. The series is classed as in vivo, zebrafish (Danio rerio).
Series [3] concerns zc4h2 KO zebrafish larvae. Put plainly: Heartbeat / cardiotoxicity in zc4h2 KO zebrafish larvae. The format is in vivo, zebrafish (Danio rerio). As to conditions: for cardiotoxicity: zebrafish larvae, judged from heartbeat.
The conditions of series [4]: cited from earlier work.
The subject of series [5] is zebrafish larvae. As to conditions: cited from earlier work.
Where [6] appears, read: 2.5 mM PTZ, 5 dpf larvae, 8.58 μM compound 8 or 100 μM VPA, 1 h.
[7] abbreviates: 2.5 mM PTZ, 5 dpf larvae, 8.58 μM compound 8 or 100 μM VPA, 1 h, vs PTZ group.
[8] abbreviates: 2.5 mM PTZ alone vs control, 5 dpf larvae.

“Also recorded” adds a separate entry of the source.

For `O=C(/C=C/c1cc(F)cc(F)c1)c1ccc[nH]1` [Compound 8, (E)-3-(3,5-difluorophenyl)-1-(1H-pyrrol-2-yl)prop-2-en-1-one], the “mortality at the beginning of the observation period” value in series [1] (21.44 μM, 24 hpf) is on record as “lethal”. Besides, in series [1] (>12.86 μM, 24 hpf), the “spontaneous tail coiling (STC)” value is on record as “no tail movement”. The molecule further came in with an optimal safe concentration in series [1] (chosen from all toxicological parameters) of 8.58 µM. The molecule further came in with a cumulative mortality rate in series [1] (exposure of 12.86 μM or more, 24–72 hpf) of over 80%. Moreover, the “mortality compared to the control group” value in series [1] (exposure up to 8.58 μM) is “no significant difference”. The “spontaneous tail coiling (STC) compared to control” value in series [1] (from 8.58 μM, 24 hpf) is given as “significant decrease”. Further, the hatching rate result in series [1] (from 12.86 μM, 72 hpf) is “decreased significantly”. Further, in series [2] (setting [6]), the “distance spent in the inner area (thigmotaxis)” value is “significantly increased” and the “total duration of freezing” value is on record as “increased”. For the same molecule, in series [2] (setting [7]), the “average velocity (average speed travelled)” value is reported as “significant decrease”, the “number of freezing count” value is reported as “significant reduction” and the “total velocity (total speed travelled)” value is recorded as “significant decrease”. Moreover, the convulsive behaviour result in series [2] (PTZ-induced larvae) was “effective in reducing”. In series [3] (5 dpf larvae, 2 h incubation, vs control groups), the “heartbeat (heartbeats/min)” value is listed as “no significant difference”. For the same molecule, the cardiotoxicity result in series [3] is given as “no cardiotoxic effects”. Also, in series [3] (listed as compound 8), the cardiotoxicity result was “no cardiotoxic effect; also recorded: no potential cardiotoxicity”.

Take `O=c1onc(-c2cccs2)n1Cc1ccc(F)cc1Cl` [GM90432, 4-(2-chloro-4-fluorobenzyl)-3-(2-thienyl)-1,2,4-oxadiazol-5(4H)-one]: in series [4], the blood-brain barrier passage entry is “effectively cross the blood-brain barrier”.

For `C1CCc2nnnn2CC1` [PTZ, pentylenetetrazol], in series [2] (setting [8]), the “distance and speed of zebrafish” value was “significantly increased”; the “total number of freezes” value is “significantly increased”.

In the case of `CCCC(CCC)C(=O)O` [VPA, sodium valproate], in series [2] (setting [6]), the “distance spent in the inner area (thigmotaxis)” value is “significantly increased” and the “total duration of freezing” value is on record as “without significant changes”. Besides, in series [2] (setting [7]), the “average velocity (average speed travelled)” value was “significant decrease”; the “distance travelled (total and average)” value was “significant decrease”; the “number of freezing count” value is “significantly reduced”; the “total velocity (total speed travelled)” value is reported as “significant decrease”.

Regarding `CN1C(=O)CN=C(c2ccccc2)c2cc(Cl)ccc21` [diazepam], the “percentage of distance spent in the inner area” value in series [5] is “significantly increased”.

(Values after article PMC9958447 (Heliyon, 2023).)
